Results: ChEMBL document CHEMBL2216753, “Novel 1,4-benzoxazine and 1,4-benzodioxine inhibitors of angiogenesis” (Eur J Med Chem, 2012)
Calls of active or inactive are those of the source. No cut-off for these calls is given here.

What was measured:
[1] = target: Vascular endothelial growth factor receptor 2 (Homo sapiens, UniProt P35968); experiment: Inhibition of human recombinant VEGFR2 expressed in Sf9 insect cells assessed as inhibition of poly(Glu,Tyr) 4:1 substrate phosphorylation by radiometric assay
Sequence of Vascular endothelial growth factor receptor 2 (P35968 whole entry, the tested form may be a part): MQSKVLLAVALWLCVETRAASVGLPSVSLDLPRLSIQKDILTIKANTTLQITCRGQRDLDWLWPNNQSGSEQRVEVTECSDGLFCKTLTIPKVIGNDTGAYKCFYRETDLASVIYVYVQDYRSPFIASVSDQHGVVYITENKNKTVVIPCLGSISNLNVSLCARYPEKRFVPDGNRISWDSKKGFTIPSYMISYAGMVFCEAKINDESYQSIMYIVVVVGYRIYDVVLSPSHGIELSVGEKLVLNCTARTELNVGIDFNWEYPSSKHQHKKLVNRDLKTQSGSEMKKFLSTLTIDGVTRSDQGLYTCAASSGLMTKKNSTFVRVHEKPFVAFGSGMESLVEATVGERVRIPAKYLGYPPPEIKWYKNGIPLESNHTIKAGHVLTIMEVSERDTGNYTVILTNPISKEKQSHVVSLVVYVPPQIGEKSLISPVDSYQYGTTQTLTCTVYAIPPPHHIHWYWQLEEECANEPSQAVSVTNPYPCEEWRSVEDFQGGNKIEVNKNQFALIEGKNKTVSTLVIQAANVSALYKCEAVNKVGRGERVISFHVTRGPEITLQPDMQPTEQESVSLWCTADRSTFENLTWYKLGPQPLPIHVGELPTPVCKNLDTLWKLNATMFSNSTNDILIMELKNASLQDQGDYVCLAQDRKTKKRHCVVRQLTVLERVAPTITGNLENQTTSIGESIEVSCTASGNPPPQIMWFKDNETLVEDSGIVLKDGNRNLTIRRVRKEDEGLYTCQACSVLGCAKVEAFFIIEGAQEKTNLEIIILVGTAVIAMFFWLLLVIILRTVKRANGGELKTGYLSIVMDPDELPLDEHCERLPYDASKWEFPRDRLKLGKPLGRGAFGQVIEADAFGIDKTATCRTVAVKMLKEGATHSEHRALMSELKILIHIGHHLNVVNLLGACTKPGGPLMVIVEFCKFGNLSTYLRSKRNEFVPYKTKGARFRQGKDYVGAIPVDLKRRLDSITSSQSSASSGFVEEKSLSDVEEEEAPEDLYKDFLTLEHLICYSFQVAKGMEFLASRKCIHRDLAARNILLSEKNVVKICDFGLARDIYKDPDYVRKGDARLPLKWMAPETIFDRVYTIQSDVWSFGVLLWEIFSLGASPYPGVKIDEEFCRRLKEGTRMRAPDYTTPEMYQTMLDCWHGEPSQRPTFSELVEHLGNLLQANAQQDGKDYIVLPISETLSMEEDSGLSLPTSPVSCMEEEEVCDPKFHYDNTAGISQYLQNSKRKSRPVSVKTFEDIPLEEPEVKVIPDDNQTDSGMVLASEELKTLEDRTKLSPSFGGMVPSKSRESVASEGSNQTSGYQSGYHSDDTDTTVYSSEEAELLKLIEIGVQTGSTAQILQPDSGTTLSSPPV
Outline: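 Human recombinant GST-fusion VEGFR2 kinase, expressed in Sf9 cells and purified on GSH-agarose, with poly(Glu,Tyr) 4:1 as substrate; phosphorylation read radiometrically. Racemic trifluoroacetate salts tested at 10 concentrations (1 × 10−4 M to 3 × 10−9 M) to give IC50, run in singlicate by a contract lab.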

HeLa [2] = experiment: Antiproliferative activity against human HeLa cells after 4 days by coulter counter method; type: functional, cell-based; details: 96 h
MAEC [3] = experiment: Antimigratory activity against mouse MAEC cell migration after 5 hrs by wound closure assay; type: functional, cell-based
Outline: (§1)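 Confluent MAEC monolayers wounded with a 1.0-mm wide micropipette tip, then incubated in fresh medium with test compound. Wounds photographed after 5 h and width calculated from digital images. Mean ± SD of 2–4 independent experiments; Student t test, p < 0.05 significant.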

MCF7 [4] = experiment: Cytotoxicity against human MCF7 cells at 100 uM after 3 days by coulter counter method; type: cell-based; details: mcf7, 72 h
Outline: (§2)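 Cells seeded at 10,000 cells per cm2; after 16 h, fresh medium with test compound added. Cells trypsinized and counted with a Coulter counter on day 4 (BAEC, HeLa, MCF-7) or day 7 (HMEC-1). Cytotoxicity (cell death) was judged after 3 days in culture. HMEC-1 grown in EGM-2 with supplements and growth factors.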

MCF7 [5] = experiment: Cytotoxicity against human MCF7 cells at 30 uM after 3 days by coulter counter method; type: cell-based; details: mcf7, 72 h; outline: as §2
MAEC [6] = experiment: (§3) Antimigratory activity against mouse MAEC cell migration at 30 uM after 5 hrs by wound closure assay; type: functional; outline: as §1
[7] = Cytotoxicity against bovine BAEC cells at 30 uM after 3 days by coulter counter method; type: cell-based, Bos taurus; details: cattle, 72 h; outline: as §2
[8] = Antimigratory activity against mouse MAEC cell migration at 10 uM after 5 hrs by wound closure assay; type: functional; outline: as §1
[9] = Cytotoxicity against bovine BAEC cells at 100 uM after 3 days by coulter counter method; type: cell-based, Bos taurus; details: cattle, 72 h; outline: as §2
[10] = Antiproliferative activity against bovine BAEC cells after 4 days by coulter counter method; type: functional, cell-based; details: Bos taurus, 96 h
[11] = Cytotoxicity against human HMEC1 cells at 100 uM after 3 days by coulter counter method; type: cell-based; details: hmec-1, 72 h; outline: as §2
HeLa [12] = experiment: Cytotoxicity against human HeLa cells at 100 uM after 3 days by coulter counter method; type: cell-based; details: 72 h; outline: as §2
[13] = Cytotoxicity against human HMEC1 cells at 30 uM after 3 days by coulter counter method; type: cell-based; details: hmec-1, 72 h; outline: as §2
HeLa [14] = experiment: Cytotoxicity against human HeLa cells at 30 uM after 3 days by coulter counter method; type: cell-based; details: 72 h; outline: as §2
HMEC-1 [15] = experiment: Antiangiogenic activity in human HMEC1 cells assessed as inhibition of tube formation at 30 uM after 4 to 6 hrs by matrigel assay; type: functional, cell-based
Outline: (§4)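 HMEC-1 (60,000 cells) seeded on matrigel (10 mg/mL) after 30 min gelling at 37 °C, in DMEM containing test compound; after 4–6 h cells photographed and tubes scored 0 (none) to 3 (maximal, like untreated control). Mean ± SD of 2–4 independent experiments; Student t test, p < 0.05 significant.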

HMEC-1 [16] = experiment: Antiangiogenic activity in human HMEC1 cells assessed as inhibition of tube formation at 10 uM after 4 to 6 hrs by matrigel assay; type: functional, cell-based; outline: as §4
[17] = Antiproliferative activity against human HMEC1 cells after 7 days by coulter counter method; type: functional, cell-based; details: HMEC-1, 168 h
Gallus gallus = species on record: Gallus gallus; experiment: Antiangiogenic activity in chicken embryo chorioallantoic membrane model at 250 nmol/disc after 3 days; type: functional, tissue-based
MCF7 [18] = experiment: Antiproliferative activity against human MCF7 cells after 4 days by coulter counter method; type: functional, cell-based; details: MCF7, 96 h
HMEC-1 [19] = experiment: Antiangiogenic activity in human HMEC1 cells assessed as inhibition of tube formation after 4 to 6 hrs by matrigel assay; type: functional, cell-based; outline: as §4
[20] = Antimigratory activity against mouse MAEC cell migration at 3 uM after 5 hrs by wound closure assay; type: functional; outline: as §1
[21] = as §3; type: functional; outline: as §1

Compound	IC50 (HeLa [2]) [µM]	inhibition (MAEC [3])	Activity (MCF7 [4])	Activity (MCF7 [5])	inhibition (MAEC [6])	Activity [7]	inhibition at 10 µM [8] [%]	Activity [9]	IC50 [10] [µM]	Activity [11]	Activity (HeLa [12])	Activity [13]	Activity (HeLa [14])	inhibition (HMEC-1 [15])	inhibition (HMEC-1 [16])	IC50 [17] [µM]	inhibition (Gallus gallus)	IC50 (MCF7 [18]) [µM]	other results
CN1CC(C)(COc2ccc(C(=N)N)cc2)Oc2ccc(N(CC(=O)O)Cc3cc(F)cc(F)c3)cc21 (racemic) [listing 1 of 2 here]																			inhibition [1]: Dose-dependent effect
CN1CC(C)(COc2ccc(C(=N)N)cc2)Oc2ccc(N(CC(=O)O)Cc3cc(F)cc(F)c3)cc21 (racemic) [listing 2 of 2 here]																			IC50 [1]: 22.5 µM
CCOC(=O)CN(Cc1ccc(F)c(F)c1)c1ccc2c(c1)OC(C)(COc1ccc(C(=N)N)cc1)CN2C (configuration not stated)	4.1	Dose-dependent effect	Toxic	Toxic	Active	Toxic	50	Toxic	4	Toxic	Toxic	Toxic	Toxic	Active	inactive	2.5	Active	4	
CCOC(=O)CN(Cc1ccc(F)cc1)c1ccc2c(c1)N(C)CC(C)(COc1ccc(C(=N)N)cc1)O2 (configuration not stated)	4.8	Dose-dependent effect	Toxic	Toxic	Active	Toxic	50	Toxic	3.8	Toxic	Toxic	Toxic	Toxic	Active	inactive	6	Active	4.1	
CCOC(=O)CN(Cc1cc(F)cc(F)c1)c1ccc2c(c1)OC(C)(COc1ccc(C(=N)N)cc1)CN2C (configuration not stated)	4.9	Dose-dependent effect	Toxic	Toxic	Active	Toxic	50	Toxic	4.1	Toxic	Toxic	Toxic	Toxic	Active	inactive	1.8	Active	3.5	
CCOC(=O)C(=O)N(Cc1ccc(F)cc1)c1ccc2c(c1)OC(C)(COc1ccc(C(=N)N)cc1)CN2C (configuration not stated)	14	Dose-dependent effect	Toxic	Non-toxic	Active	Non-toxic	50	Toxic	6.9	Toxic	Toxic	Non-toxic	Non-toxic			7.6	Active	6.3	inhibition (HMEC-1 [19]): Dose-dependent effect
CCOC(=O)C(=O)N(Cc1ccc(F)cc1)c1ccc2c(c1)N(C)CC(C)(COc1ccc(C(=N)N)cc1)O2 (configuration not stated)	14	Dose-dependent effect	Toxic	Non-toxic	Active	Non-toxic	50	Toxic	6.6	Toxic	Toxic	Non-toxic	Non-toxic			8.4	Active	5.5	inhibition (HMEC-1 [19]): Dose-dependent effect
CCOC(=O)C(=O)N(Cc1cc(F)cc(F)c1)c1ccc2c(c1)OC(C)(COc1ccc(C(=N)N)cc1)CN2C (configuration not stated)	6.6	Dose-dependent effect	Toxic	Non-toxic	Active	Non-toxic	50	Toxic	4.6	Toxic	Toxic	Non-toxic	Non-toxic			6.8	Active	2.9	inhibition (HMEC-1 [19]): Dose-dependent effect; inhibition at 3 µM [20]: > 40%
CCOC(=O)CN(Cc1cccc(F)c1)c1ccc2c(c1)N(C)CC(C)(COc1ccc(C(=N)N)cc1)O2 (configuration not stated)	4.6	Dose-dependent effect	Toxic	Toxic	Active	Toxic	50	Toxic	3.9	Toxic	Toxic	Toxic	Toxic	Active	inactive	6	Active	4.2	inhibition at 3 µM [20]: > 40%
CCOC(=O)C(=O)N(Cc1cccc(F)c1)c1ccc2c(c1)N(C)CC(C)(COc1ccc(C(=N)N)cc1)O2 (racemic)																			IC50 [1]: 80 µM
CCOC(=O)CN(Cc1ccc(F)cc1)c1ccc2c(c1)OC(C)(COc1ccc(C(=N)N)cc1)CN2C (configuration not stated)	4	Dose-dependent effect	Toxic	Toxic		Toxic	78	Toxic	2.9	Toxic	Toxic	Toxic	Toxic	Active	inactive	2.9	Active	5.3	inhibition at 30 µM [21]: 95%; inhibition at 3 µM [20]: 41%
CCOC(=O)CN(Cc1cccc(F)c1)c1ccc2c(c1)OC(C)(COc1ccc(C(=N)N)cc1)CN2C (configuration not stated)	4.5	Dose-dependent effect	Toxic	Toxic	Active	Toxic	50	Toxic	4.1	Toxic	Toxic	Toxic	Toxic	Active	inactive	2.6	Active	3.9	
CCOC(=O)CN(Cc1ccc(F)c(F)c1)c1ccc2c(c1)N(C)CC(C)(COc1ccc(C(=N)N)cc1)O2 (configuration not stated)	4.8	Dose-dependent effect	Toxic	Toxic	Active	Toxic	50	Toxic	4.1	Toxic	Toxic	Toxic	Toxic	Active	inactive	4.2	Active	3.9	
CCOC(=O)C(=O)N(Cc1cccc(F)c1)c1ccc2c(c1)N(C)CC(C)(COc1ccc(C(=N)N)cc1)O2 (configuration not stated)	20		Toxic	Non-toxic		Non-toxic	50	Toxic	18	Toxic	Toxic	Non-toxic	Non-toxic			7.7		6.5	inhibition at 3 µM [20]: > 40%
